# Laboratory results: ChEMBL document CHEMBL1134773, “Design and synthesis of potent and selective alpha(4)beta(7) integrin antagonists” (J Med Chem, 2001)
# Target: T1, Integrin alpha-4/beta-7 (Homo sapiens) (UniProt P13612+P26010)
# Experiment: Ability to inhibit adhesion of alpha4-beta7 integrin expressing 38-beta7 lymphoma cells to chinese hamster ovary (CHO) cells stably transfected with MAdCAM-1
# Assay type: cell-based
# Summary of the method: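 38-β7 lymphoma cells (α4β7+) labelled 30 min at 37 °C with 12 μg/mL H33342, then 8×10^5/mL in buffer with 1.0 mM Ca2+/Mg2+. Preincubated 10 min at 37 °C with peptide at 1 mg/mL final. Allowed to adhere 30 min at 37 °C to confluent MAdCAM-1-transfected CHO monolayers (seeded 24 h before). Nonadherent cells removed by inverse centrifugation. Result given as % of medium control, mean of two experiments.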
row,Adhesion [%],SMILES
1,111,CC(C)C[C@@H]1NC(=O)[C@@H](C)NC(=O)[C@H](C)NC(=O)[C@H]2CCCN2C(=O)[C@H]([C@@H](C)O)NC(=O)[C@@H](CC(=O)O)NC1=O
2,99,CC(C)C[C@@H]1NC(=O)[C@@H](CC(=O)O)NC(=O)[C@@H](CC(=O)O)NC(=O)[C@@H](C)NC(=O)[C@H]([C@@H](C)O)NC(=O)[C@@H](CC(=O)O)NC1=O
3,30,CC(C)C[C@@H]1NC(=O)[C@H]2CCCN2C(=O)[C@H](C)NC(=O)[C@@H](C)NC(=O)[C@H]([C@@H](C)O)NC(=O)[C@@H](CC(=O)O)NC1=O
4,102,CC(C)C[C@@H]1NC(=O)[C@@H](CC(=O)O)NC(=O)[C@H]2CCCN2C(=O)[C@@H](CCCCN)NC(=O)[C@H]([C@@H](C)O)NC(=O)[C@@H](CC(=O)O)NC1=O
5,47,CC(C)C[C@@H]1NC(=O)[C@@H](C)NC(=O)[C@H]2CCCN2C(=O)[C@@H](CC(=O)O)NC(=O)[C@H]([C@@H](C)O)NC(=O)[C@@H](CC(=O)O)NC1=O
6,87,CC(C)C[C@@H]1NC(=O)[C@@H](CC(=O)O)NC(=O)[C@H]2CCCN2C(=O)[C@@H](Cc2c[nH]c3ccccc23)NC(=O)[C@H]([C@@H](C)O)NC(=O)[C@@H](CC(=O)O)NC1=O
7,85,CC(C)C[C@@H]1NC(=O)[C@H](C)NC(=O)[C@@H](C)NC(=O)[C@@H]([C@@H](C)O)NC(=O)[C@@H](CC(=O)O)NC1=O
8,65,CC(C)C[C@@H]1NC(=O)[C@@H](CCC(=O)O)NC(=O)[C@H]2CCCN2C(=O)[C@@H](C)NC(=O)[C@H]([C@@H](C)O)NC(=O)[C@@H](CC(=O)O)NC1=O
9,56,CC(C)C[C@@H]1NC(=O)[C@@H](Cc2ccccc2)NC(=O)[C@@H](Cc2ccccc2)NC(=O)[C@@H](CC(=O)O)NC(=O)[C@H]([C@@H](C)O)NC(=O)[C@@H](CC(=O)O)NC1=O
10,85,CC(C)C[C@@H]1NC(=O)[C@@H](C)NC(=O)[C@H](C)NC(=O)[C@@H](C)NC(=O)[C@H]([C@@H](C)O)NC(=O)[C@@H](CC(=O)O)NC1=O
11,74,CC(C)C[C@@H]1NC(=O)[C@H]2CCCN2C(=O)[C@@H](C)NC(=O)[C@H]([C@@H](C)O)NC(=O)[C@@H](CC(=O)O)NC1=O
12,97,CC(C)[C@@H]1NC(=O)[C@@H](C)NC(=O)[C@H]2CCCN2C(=O)[C@@H](C)NC(=O)[C@H]([C@@H](C)O)NC(=O)[C@@H](CC(=O)O)NC1=O
13,9,CC(C)C[C@@H]1NC(=O)[C@@H]2Cc3ccccc3CN2C(=O)[C@H]2CCCN2C(=O)[C@@H](CC(=O)O)NC(=O)[C@H]([C@@H](C)O)NC(=O)[C@@H](CC(=O)O)NC1=O
14,63,CC(C)C[C@@H]1NC(=O)[C@@H](C)NC(=O)[C@@H](Cc2ccccc2)NC(=O)[C@@H](CC(=O)O)NC(=O)[C@H]([C@@H](C)O)NC(=O)[C@@H](CC(=O)O)NC1=O
15,102,C[C@H]1NC(=O)[C@H]2CCCN2C(=O)[C@@H](CC(=O)O)NC(=O)[C@H]([C@@H](C)O)NC(=O)[C@@H](CC(=O)O)NC(=O)[C@H](Cc2ccccc2)NC1=O
16,100,CC[C@H](C)[C@H]1NC(=O)[C@H](C)NC(=O)[C@@H](C)NC(=O)[C@H]([C@@H](C)O)NC(=O)[C@@H](CC(=O)O)NC1=O (stereo in doubt; P1)
17,86,CC(C)C[C@@H]1NC(=O)[C@@H](CC(=O)O)NC(=O)[C@@H](Cc2ccccc2)NC(=O)[C@@H](C)NC(=O)[C@H]([C@@H](C)O)NC(=O)[C@@H](CC(=O)O)NC1=O
18,50,CC(C)C[C@@H]1NC(=O)[C@@H](C)NC(=O)[C@H]2CCCN2C(=O)[C@@H](C)NC(=O)[C@H](C(C)C)NC(=O)[C@@H](CC(=O)O)NC1=O
19,63,CC[C@H](C)[C@H]1NC(=O)[C@H](C)NC(=O)[C@@H](C)NC(=O)[C@H]([C@@H](C)O)NC(=O)[C@@H](CC(=O)O)NC1=O (stereo in doubt; P6)
20,98,C[C@H]1NC(=O)[C@H]2CCCN2C(=O)[C@@H](CC(=O)O)NC(=O)[C@H]([C@@H](C)O)NC(=O)[C@@H](CC(=O)O)NC(=O)[C@H](c2ccccc2)NC1=O

row,Adhesion [%],SMILES
1,114,C[C@H]1NC(=O)[C@H]2CCCN2C(=O)[C@@H](CC(=O)O)NC(=O)[C@H]([C@@H](C)O)NC(=O)[C@@H](CC(=O)O)NC(=O)[C@@H](c2ccccc2)NC1=O
2,100,NC(=O)C[C@@H]1NC(=O)CNC(=O)[C@@H](Cc2ccccc2)NC(=O)[C@@H](Cc2c[nH]cn2)NC(=O)[C@@H](CCC(=O)O)NC1=O
3,91,CC(C)C[C@@H]1NC(=O)[C@@H](C)NC(=O)[C@H]2CCCN2C(=O)[C@@H](C)NC(=O)CNC(=O)[C@@H](CC(=O)O)NC1=O
4,26,CC(C)C[C@@H]1NC(=O)[C@@H](CCCN=C(N)N)NC(=O)[C@H]2CCCN2C(=O)[C@@H](C)NC(=O)[C@H]([C@@H](C)O)NC(=O)[C@@H](CC(=O)O)NC1=O
5,137,CC[C@H](C)[C@@H]1NC(=O)[C@H](C)NC(=O)[C@@H](C)NC(=O)[C@H]([C@@H](C)O)NC(=O)[C@@H](CC(=O)O)NC1=O
6,10,CC(C)C[C@@H]1NC(=O)[C@@H](Cc2ccc(C(=O)c3ccccc3)cc2)NC(=O)[C@H]2CCCN2C(=O)[C@@H](CC(=O)O)NC(=O)[C@H]([C@@H](C)O)NC(=O)[C@@H](CC(=O)O)NC1=O
7,83,CSCC[C@H]1NC(=O)[C@H]([C@@H](C)O)NC(=O)[C@@H](CC(=O)O)NC(=O)[C@H](CC(C)C)NC(=O)[C@@H](CC(=O)O)NC(=O)[C@H]2CCCN2C1=O
8,90,CC(C)C[C@@H]1NC(=O)[C@@H](C)NC(=O)[C@H]2CCCN2C(=O)[C@@H](C)NC(=O)[C@H](CO)NC(=O)[C@@H](CC(=O)O)NC1=O
9,49,CC(C)C[C@@H]1NC(=O)[C@@H]([C@@H](C)O)NC(=O)[C@H]2CCCN2C(=O)[C@@H](C)NC(=O)[C@H]([C@@H](C)O)NC(=O)[C@@H](CC(=O)O)NC1=O
10,100,CC(C)C[C@@H]1NC(=O)[C@@H](CC(=O)O)NC(=O)[C@H]2CCCN2C(=O)[C@@H](Cc2ccccc2)NC(=O)[C@H]([C@@H](C)O)NC(=O)[C@@H](CC(=O)O)NC1=O
11,81,CC(C)C[C@@H]1NC(=O)[C@@H](Cc2ccc(O)cc2)NC(=O)[C@H]2CCCN2C(=O)[C@@H](CCCCN)NC(=O)[C@H]([C@@H](C)O)NC(=O)[C@@H](CC(=O)O)NC1=O
12,89,CC(C)C[C@@H]1NC(=O)[C@H](C)NC(=O)[C@H]2CCCN2C(=O)[C@H]([C@@H](C)O)NC(=O)[C@@H](CC(=O)O)NC1=O
13,7,CC(C)C[C@@H]1NC(=O)[C@@H](C)NC(=O)[C@H]2CCCN2C(=O)[C@@H](C)NC(=O)[C@H]([C@@H](C)O)NC(=O)[C@@H](CC(=O)O)NC1=O
14,76,CC(C)C[C@@H]1NC(=O)[C@@H](CC(=O)O)NC(=O)[C@H]2CCCN2C(=O)[C@@H](Cc2ccc(O)cc2)NC(=O)[C@H]([C@@H](C)O)NC(=O)[C@@H](CC(=O)O)NC1=O
15,64,CC[C@H](C)[C@@H]1NC(=O)[C@@H](C)NC(=O)[C@H]2CCCN2C(=O)[C@@H](C)NC(=O)[C@H]([C@@H](C)O)NC(=O)[C@@H](CC(=O)O)NC1=O
16,40,CC(C)C[C@@H]1NC(=O)[C@@H](C)NC(=O)[C@H]2CCCN2C(=O)[C@@H](CC(=O)O)NC(=O)[C@H](C(C)C)NC(=O)[C@@H](CC(=O)O)NC1=O
17,105,C[C@H]1NC(=O)[C@H]2CCCN2C(=O)[C@@H](C)NC(=O)[C@H]([C@@H](C)O)NC(=O)[C@@H](CC(=O)O)NC(=O)CNC1=O
18,58,CC(C)C[C@@H]1NC(=O)C(C2CCCCC2)NC(=O)[C@H]2CCCN2C(=O)[C@@H](CC(=O)O)NC(=O)[C@H]([C@@H](C)O)NC(=O)[C@@H](CC(=O)O)NC1=O (stereo partly specified)
19,85,CC(C)C[C@@H]1NC(=O)[C@@H](Cc2ccccc2)NC(=O)[C@H]2CCCN2C(=O)[C@@H](CCCCN)NC(=O)[C@H]([C@@H](C)O)NC(=O)[C@@H](CC(=O)O)NC1=O
20,115,CC(C)C[C@@H]1NC(=O)[C@@H](CC(=O)O)NC(=O)[C@H]2CCCN2C(=O)[C@@H](C)NC(=O)[C@H]([C@@H](C)O)NC(=O)[C@@H](CC(=O)O)NC1=O

# Target: T1, Integrin alpha-4/beta-7 (Homo sapiens)
# Experiment: Inhibition of alpha4-beta7 lymphoma cell binding to CHO-VCAM-1 cells.
# Assay type: cell-based
row,Adhesion [%],SMILES
1,93,NC(=O)C[C@@H]1NC(=O)CNC(=O)[C@@H](Cc2ccccc2)NC(=O)[C@@H](Cc2c[nH]cn2)NC(=O)[C@@H](CCC(=O)O)NC1=O
